Screening data: PubChem BioAssay, several laboratories
NR2E3 ag-1 = human photoreceptor-specific nuclear receptor agonism; Q9Y5X4; 360,000 tested, 0.35% active; inhibition of corepressor binding, % at 3.98 µM; AID 602229; CHO-S Gal4-NCOR/VP16-NR2E3 two-hybrid, luciferase;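 active = inhibition above the mean of all tested compounds plus 3 SD, cut at about 70% in these data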;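 also: higher means lower luciferase signal from less NR2E3 corepressor binding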
PG9 binder = binds the HIV-1 gp120 antibody PG9 | TR-FRET gp120-PG9 antibody binding | inhibition, % at 6.7 µM | 360,000 tested, 0.43% active | AID 624416; in the data active = inhibition above about 8.5%
NR2E3 ag-2 = NR2E3 (human) agonism. AID 2300. Q9Y5X4. inhibition of corepressor binding, % at 4.78 µM. 320,000 tested, 0.12% active. GST-NR2E3/biotin-RetCOR TR-FRET, 1536-well;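 active = percent inhibition above the cutoff of mean plus 3 SD of all tested compounds, set per screening campaign, cut at about 20% in these data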
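System: GST-NR2E3 and biotin-RetCOR proteins; probe or stimulus: 7 nM biotin-RetCOR; doses: compound at 4.8 µM, single dose; schedule: Compound–protein incubation for 5 h at 4 °C; detection: time-resolved FRET; read-out: percent inhibition; controls: biotin wells as high control, 0.6% DMSO wells as low control; format: 1536-well plates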
NR1D1 modulator = Rev-erb alpha (human) modulation | P20393 | Rev-erbα–FITC-DNA binding, fluorescence polarization, 90 min | activity, % at 10 µM | 370,000 tested, 0.79% active | AID 1259318;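 active = activity above about 14%, limit read from the data; passing the limit was not always enough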
Target sequence (P20393 whole entry, looked up): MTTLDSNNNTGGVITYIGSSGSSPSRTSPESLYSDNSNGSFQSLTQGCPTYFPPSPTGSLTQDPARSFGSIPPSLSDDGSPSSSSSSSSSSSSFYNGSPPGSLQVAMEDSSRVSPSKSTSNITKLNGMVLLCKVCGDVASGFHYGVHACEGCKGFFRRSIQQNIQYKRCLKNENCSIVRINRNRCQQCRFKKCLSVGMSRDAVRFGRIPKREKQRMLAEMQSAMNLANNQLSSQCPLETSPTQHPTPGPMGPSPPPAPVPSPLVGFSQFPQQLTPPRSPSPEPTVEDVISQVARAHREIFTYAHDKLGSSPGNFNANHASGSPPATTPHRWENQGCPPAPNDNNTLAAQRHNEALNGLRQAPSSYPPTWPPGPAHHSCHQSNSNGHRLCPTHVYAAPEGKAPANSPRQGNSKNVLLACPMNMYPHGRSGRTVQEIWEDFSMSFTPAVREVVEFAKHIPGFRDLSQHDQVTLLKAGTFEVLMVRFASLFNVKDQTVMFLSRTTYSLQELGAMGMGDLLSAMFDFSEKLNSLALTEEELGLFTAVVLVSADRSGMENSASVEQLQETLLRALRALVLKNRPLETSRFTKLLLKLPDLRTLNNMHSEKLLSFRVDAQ
NR2E3 ag conf = NR2E3 agonism confirmed in two-hybrid assay. shares compounds with NR2E3 ag-1. CHO-S mammalian two-hybrid NR2E3-NCOR, luciferase luminescence. inhibition, % at 3.98 µM. 2,300 tested, 51% active;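 active = average inhibition above a cutoff equal to the mean inhibition of all tested compounds plus one SD, cut at about 70% in these data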
GAL4-VP16 luc = counter-screen for NR2E3 agonists: GAL4-VP16 reporter inhibitors; 2,300 tested, 29% active; AID 624379; shares compounds with NR2E3 ag-1; inhibition, % at 3.98 µM; CHO-S GAL4-VP16 luciferase reporter, luminescence;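 active = mean inhibition above a cutoff equal to the average over all tested compounds plus one standard deviation, cut at about 70% in these data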;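 also: luciferase from a UAS reporter driven by GAL4-VP16 transactivation; higher means less reporter light so more repression of VP16 activity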
Numbers stand for hits; - = inactive; . = not tested or not shown. This is a sample that favours compounds with a hit; in the whole collection about 1.5% have one here.

SMILES	NR2E3 ag-1	PG9 binder	NR2E3 ag-2	NR1D1 modulator	NR2E3 ag conf	GAL4-VP16 luc
CCN(CC)c1ccc(-c2nn3c(-c4ccccc4OC)nnc3s2)cc1	-	.	-	.	-	-
COC(=O)C[C@H]1CC[C@@H]2[C@@H](COc3ccc(NC(=O)c4ccccc4)cc3C(=O)N2C)O1	.	.	.	-	.	.
CCn1c(SCC(=O)NN=Cc2c(C)nn(-c3ccccc3)c2C)nnc1-c1ccc(OC)c(OC)c1	.	.	.	-	.	.
O=S(=O)(NCc1ccncc1)c1ccc(Br)s1	103	-	-	-	92	78
CCC[C@H]1[C@@H](NS(=O)(=O)c2ccccc2[N+](=O)[O-])CC[C@@]23CCCN2C(=O)CCC[C@@H]13	.	.	.	-	.	.
CN(CCOC(=O)c1cc2ccccc2o1)C1CN(Cc2cn(Cc3ccccc3F)nn2)S(=O)(=O)C1 (stereo not given)	.	.	.	-	.	.
Cc1ccc(-n2nc3c(=O)n(C(C)C(=O)NCCCc4ccccc4)nc(C)c3c2C)cc1 (stereo not given)	-	-	-	-	-	-
Cc1ccc2[nH]c3c(N4CCc5ccccc5C4)ncnc3c2c1	-	-	-	-	94	77
COC(=O)C1CN(Cc2cn(Cc3ccc(OC)cc3)nn2)CCS(=O)(=O)N1Cc1ccc(F)cc1 (stereo not given)	.	.	.	-	.	.
CCc1ccc(NS(=O)(=O)c2ccc(OC)c(C)c2)cc1	-	-	-	-	.	.
CCOC(=O)C1=C(CC)Nc2ccccc2N/C1=N\S(=O)(=O)c1ccc2ccccc2c1	-	-	-	-	.	.
CC(C)(C)NCC(O)CSc1nc(-c2ccc(C(N)=O)s2)cs1 (stereo not given)	.	.	.	-	.	.
Nc1nc(=O)n([C@@H]2CS[C@@H](CO)O2)cc1F	.	.	.	-	.	.
O=[N+]([O-])c1ccc(N2CCN(C(=S)NCc3ccc(Cl)cc3)CC2)cc1	-	-	-	-	90.7	-
C[C@@H]1CCN(C2CC2)S(=O)(=O)c2ccc(N3CC[C@@H](N(C)C)C3)cc2O1	.	.	.	-	.	.
O=C(OC12CCCN(C1)/C(=C/c1ccncc1)C2)c1cccc(F)c1 (stereo not given)	.	.	.	-	.	.
O=C(c1cc(COc2cccc(C(F)(F)F)c2)on1)N1CCC(c2ccncc2)CC1	101	-	-	-	98	80
O=C(Nc1ccc(OCC(F)(F)C(F)F)c(C(F)(F)F)c1)c1ccccc1O	99	-	-	-	98	75
CCOC(=O)[C@]12CCCC=C1N(CCCOC)C(=O)[C@@H]2CC(=O)N1CCCC1	.	.	.	-	.	.
O=C1NC[C@H](c2ccccc2)OC(=O)[C@H](Cc2ccc(F)cc2)CC/C=C/C[C@H]1CC(=O)N(CCO)Cc1ccccc1	-	-	.	-	.	.
C=CC[n+]1c(-c2ccc(Cl)cc2Cl)csc1Nc1ccc(NC(C)=O)cc1	-	-	-	-	73	-
COc1ccc(NS(=O)(=O)c2ccc3c(c2)Cc2ccccc2-3)cn1	85	-	-	-	93	77
Brc1ccccc1-c1nc2c3ccccc3ncn2n1	-	-	-	-	.	.
CCCCCCCCCS(=O)(=O)N/N=C/c1cccc([N+](=O)[O-])c1	-	-	-	-	-	-
COCc1nnc(NC(=O)c2ccc(S(=O)(=O)N(CC(C)C)CC(C)C)cc2)o1	77	-	-	-	89	-
SMILES	NR2E3 ag-1	PG9 binder	NR2E3 ag-2	NR1D1 modulator	NR2E3 ag conf	GAL4-VP16 luc
Cc1nn(-c2ccccc2)c2sc(C(=O)NC3CCCCCCC3)cc12	.	.	.	-	.	.
COC(=O)N1C2CCCCC2=NN(c2ccccc2)N1C(=O)OC (stereo not given)	71	-	.	-	-	-
O=C(CN1CCc2onc(-c3ccc(-n4cc(C5=CCCCC5)nn4)cc3)c2C1=O)N1CCOCC1	.	.	.	-	.	.
COCCCNC(=O)CN1C(=O)C2CCCCN2C(=O)c2ccccc21 (stereo not given)	.	.	.	-	.	.
Cc1cc(C)nc(SCC(=O)Nc2ccnc3ccccc23)n1	84	-	-	-	92	83
COc1ccc(C2CCC3(CCC(=O)N3CCO)CC2)cc1 (stereo not given)	.	.	.	-	.	.
O=C1NC(=S)SC1=Cc1ccccc1Br	74	-	.	-	95	72
CCOC(=O)c1ccc2c(c1)C1C=CCC1C(C(=O)O)N2 (stereo not given)	.	.	-	.	.	.
O=C(N[C@H]1CC[C@@H]2SC[C@@H](C(=O)O)N2C1=O)OCC1c2ccccc2-c2ccccc21	.	.	.	-	.	.
O=C(Nc1ccc(Cn2cccn2)cc1)c1ccc(COc2ccccc2Br)cc1	-	-	-	-	86	-
CC(=O)c1c(C)oc2ccc(N(C(C)=O)S(=O)(=O)c3cccc4cccnc34)cc12	86.2	-	-	-	94.5	74.1
Cc1cccc(CCNC(=O)c2ccc(Sc3ccccc3Cl)c([N+](=O)[O-])c2)c1	.	.	.	-	.	.
Cc1cc2nc3s/c(=C/c4ccc(-c5ccccc5C(=O)O)o4)c(=O)n3c2cc1C	-	-	-	-	.	.
CCN(Cc1nc2cc(Cl)ccc2c(=O)[nH]1)C(=O)C1CC(=O)N(c2cccc3ccccc23)C1 (stereo not given)	-	-	-	-	.	.
CSc1nnc(NC(=O)c2nc(S(=O)(=O)Cc3cccc(C)c3)ncc2Cl)s1	-	-	-	-	-	-
C/C(=N/NS(=O)(=O)c1ccc(CC(C)C)cc1)c1ccncc1	103.7	-	-	-	-	-
O=C(c1ccc(F)cc1F)N1CCC(Oc2cccnc2)CC1	.	.	.	-	.	.
C=CCN(CC=C)S(=O)(=O)c1ccc(C(=O)Nc2nnc(COC)o2)cc1	-	-	-	-	.	.
O=[N+]([O-])c1cccc2[nH]c(CNc3nc(N4CCOCC4)nc4c3ncn4-c3ccsc3)nc12	.	.	.	-	.	.
COc1ccc(C(=O)Nc2cccc(OC)c2)cc1	-	-	-	-	.	.
C=CCC1(CC=C)CCCN1C(=O)c1cc(COc2cccc(OC)c2)on1	-	-	-	-	.	.
Cn1nc(CC(=O)Nc2ccc3c(c2)OCCO3)c2ccccc2c1=O	97.8	-	-	-	91.5	72.7
COc1cc(CCc2ccccc2)c(C(=O)O)c(O)c1CC=C(C)C	85	-	.	-	99	78
CCCn1c(N)c(C(=O)CSc2nc(C)cs2)c(=O)[nH]c1=O	-	-	-	-	.	.
Cc1cccc(/C=N/Nc2cc(N3CCOCC3)nc(N3CCOCC3)n2)c1	-	-	-	-	75.0	-
Cc1[nH]n2c(=O)cc(-c3ccc([N+](=O)[O-])cc3)nc2c1-c1ccccc1	97	-	-	-	99	-
Fc1ccccc1COc1cccc(/C=N/n2cnnc2)c1	-	-	-	-	.	.
Cc1ccc(-n2ncc3c(SCc4cccnc4)ncnc32)c(C)c1	-	-	.	-	81	-
